Activity calls are given as the source filed them. The calls are words filed in the database; no cut-off is given here.
What was measured:
HCT-8 = assay: Cytotoxicity against human HCT8 cells; assay type: functional, cell-based
Procedure, shortened: (§1)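 Cytotoxicity against a panel of six human tumor lines (A549, Bel-7402, BGC-823, HCT-8, HCT-116, A2780) was measured in vitro by MTT assay.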

A2780 = assay: Cytotoxicity against human A2780 cells; assay type: functional, cell-based; procedure, shortened: as §1
A549 = assay: Cytotoxicity against human A549 cells; assay type: functional, cell-based; procedure, shortened: as §1
Bel-7402 = assay: Cytotoxicity against human Bel7402 cells; assay type: functional, cell-based; procedure, shortened: as §1
HCT-116 = assay: Cytotoxicity against human HCT116 cells; assay type: functional, cell-based; procedure, shortened: as §1
BGC-823 = assay: Cytotoxicity against human BGC823 cells; assay type: functional, cell-based; procedure, shortened: as §1
[1] = Antiinflammatory activity in rat PMNC assessed as inhibition of platelet-activating factor-induced beta-glucuronidase release; assay type: functional
Procedure, shortened: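 In vitro assay on rat polymorphonuclear leukocytes stimulated with platelet-activating factor; β-glucuronidase release was measured, with a positive control run alongside. Inhibitory potency is reported as IC50 in µM.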

SMILES | inhibition (HCT-8) | inhibition (A2780) | inhibition (A549) | inhibition (Bel-7402) | inhibition (HCT-116) | inhibition (BGC-823) | IC50 [1] [µM]
CS[C@@]12C[C@H]3C(=O)CC[C@H](O)[C@H]3N1C(=O)[C@@]13C[C@H]4C(=O)C[C@@H](S1)[C@H](O)[C@H]4N3C2=O | inactive | inactive | inactive | inactive | inactive | inactive | –
CS[C@@]12C[C@H]3C(=O)CC[C@H](O)[C@H]3N1C(=O)[C@@]13C[C@H]4C(=O)C[C@@H](SS1)[C@H](O)[C@H]4N3C2=O [EPICOCCIN M] | inactive | inactive | inactive | inactive | inactive | inactive | 4.16
O=C1C[C@H]2SS[C@@]34C[C@@H]1[C@@H]([C@H]2O)N3C(=O)[C@]12C[C@H]3C(=O)[C@H](C[C@H](O)[C@H]3N1C4=O)S2 | inactive | inactive | inactive | inactive | inactive | inactive | –
CCO[C@@H]1[C@H](O)[C@@H]2[C@H]3C[C@@]4(S[C@@H]1C3=O)C(=O)N1[C@@H]3[C@@H](O)[C@H]5CC(=O)[C@@H]3C[C@@]1(SS5)C(=O)N24 [EPICOCCIN S] | inactive | inactive | inactive | inactive | inactive | inactive | 4.95
O=C1C[C@H]2S[C@@]34C[C@@H]1[C@@H]([C@H]2O)N3C(=O)[C@@]12C[C@H]3C(=O)[C@@H](S1)[C@H](O)[C@H](O)[C@H]3N2C4=O [EPICOCCIN E] | inactive | inactive | inactive | inactive | inactive | inactive | 1.98
O=C1N2[C@H]3[C@H](C[C@]24SS[C@]12C[C@H]1[C@@H]([C@@H](O)CC[C@@H]1O)N2C4=O)[C@@H](O)CC[C@@H]3O | inactive | inactive | inactive | inactive | inactive | inactive | –
O=C1C[C@H]2SS[C@@]34C[C@@H]1[C@@H]([C@H]2O)N3C(=O)[C@@]12C[C@H]3C(=O)[C@@H](S1)[C@@H](O)[C@H](O)[C@H]3N2C4=O | inactive | inactive | inactive | inactive | inactive | inactive | –
CS[C@@]12CC3=CC=C[C@H](O)[C@H]3N1C(=O)[C@]13C[C@@]4(O)[C@H](C=C[C@H](O)[C@H]4N1C2=O)S3 | inactive | inactive | inactive | inactive | inactive | inactive | –
CS[C@@]12C[C@H]3C(=O)CC[C@H](O)[C@H]3N1C(=O)[C@]1(SC)C[C@H]3C(=O)CC[C@H](O)[C@H]3N1C2=O [EPICOCCIN G] | inactive | inactive | inactive | inactive | inactive | inactive | 3.07
CS[C@@]12C[C@H]3C(=O)C[C@H](O)[C@H](O)[C@H]3N1C(=O)[C@@]13C[C@H]4C(=O)C[C@@H](SS1)[C@H](O)[C@H]4N3C2=O | inactive | inactive | inactive | inactive | inactive | inactive | –
O=C1C[C@@H]2SS[C@@]34C[C@@H]1[C@@H]([C@H]2O)N3C(=O)[C@@]12C[C@H]3C(=O)[C@H](S1)[C@H](O)[C@H](O)[C@H]3N2C4=O | inactive | inactive | inactive | inactive | inactive | inactive | –
C[C@@H]1C(=O)O[C@H]2[C@H](O)[C@@]34[C@H]5C[C@@H](C(C)(C)C)[C@]36[C@@H](OC(=O)[C@@H]6O)O[C@@]4(C(=O)O5)[C@@]12O [GINKOLIDE B] | – | – | – | – | – | – | 2.35
O=C1C[C@H]2SS[C@@]34C[C@@H]1[C@@H]([C@H]2O)N3C(=O)[C@@]12C[C@H]3C(=O)C[C@@H](S1)[C@H](O)[C@H]3N2C4=O | inactive | inactive | inactive | inactive | inactive | inactive | –
CS[C@@]12C[C@H]3[C@@H]([C@@H](O)CC[C@@H]3O)N1C(=O)[C@@]13C[C@H]4C(=O)C[C@@H](S1)[C@H](O)[C@H]4N3C2=O | inactive | inactive | inactive | inactive | inactive | inactive | –
CS[C@@]12C[C@H]3C(=O)CC[C@H](O)[C@H]3N1C(=O)[C@]1(SC)C[C@H]3[C@@H]([C@@H](O)CC[C@@H]3O)N1C2=O | inactive | inactive | inactive | inactive | inactive | inactive | –
O=C1N[C@@H](Cc2ccccc2)C(=O)N[C@H]1Cc1ccccc1 | inactive | inactive | inactive | inactive | inactive | inactive | –
CS[C@@]12C[C@H]3C(=O)C=C[C@H](O)[C@H]3N1C(=O)[C@]1(SC)C[C@H]3C(=O)CC[C@H](O)[C@H]3N1C2=O | inactive | inactive | inactive | inactive | inactive | inactive | –
O=C1C[C@@H]2SS[C@@]34C[C@@H]1[C@@H]([C@H]2O)N3C(=O)[C@@]12C[C@H]3C(=O)C[C@H](SS1)[C@H](O)[C@H]3N2C4=O | inactive | inactive | inactive | inactive | inactive | inactive | –
CS[C@@]12C[C@H]3[C@@H]([C@@H](O)CC[C@@H]3O)N1C(=O)[C@]1(SC)C[C@H]3[C@@H]([C@@H](O)CC[C@@H]3O)N1C2=O | inactive | inactive | inactive | inactive | inactive | inactive | –
O=C1CC[C@H](O)[C@H]2[C@H]1C[C@@]13SS[C@]4(C[C@H]5[C@@H]([C@@H](O)CC[C@@H]5O)N4C1=O)C(=O)N23 | inactive | inactive | inactive | inactive | inactive | inactive | –

Reference: ChEMBL document CHEMBL1177738, “Thiodiketopiperazines produced by the endophytic fungus Epicoccum nigrum” (J Nat Prod, 2010)
